This sample holds only a part of the variants without activity.
B1: tRNA (parent)
chain: GUUCCGUUGGCGUAAUGGUAACGCGUCUCCCUCCUAAGGAGAAGACUGCGGGUUCGAGUCCCGUACGGAACG

Variants of: B1
Experiment: yeast fitness relative to wild type (ratio to wild type); higher = fitter; tRNA-Arg(CCU), competitive growth, 37 C, YPD
In short: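 Variants of the tRNA-Arg(CCU) gene, chemically synthesised with a 3% per-site mutation rate at 69 sites, were placed at the native genomic locus in Saccharomyces cerevisiae. The pooled strains were competed in YPD at 37°C for 24 hours in six parallel replicates. Gene amplicons from the start population and from each end population were read by 100-nucleotide paired-end sequencing. Darwinian fitness relative to wild type came from changes in genotype frequencies; genotypes needed ≥ 100 starting reads, and estimates < 0.5 were set to 0.5.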

| Variant | yeast fitness |
| --- | --- |
| C5U G48A C55U | 0.558 |
| C5U G9C C11G C24A U26G C31G A45U C61U | ≤ 0.5 |
| C5U C46U C55A G56C | ≤ 0.5 |
| C5U G41A G52A | ≤ 0.5 |
| C5U G41A G52C | ≤ 0.5 |
| G6A A14C A42U G56A G63C | 0.511 |
| C5U U47A G48C G51A C61A | 0.564 |
| C5U U16A U47C | 0.785 |
| C5U U8G U28C A36G | ≤ 0.5 |
| C5U G12A A45C | 0.782 |
| C5U C31G A40G A45G C46G G48A C62U G63A | ≤ 0.5 |
| C5U U32C C49G G68C | 0.593 |
| C5U C30A A42U A69C | ≤ 0.5 |
| C5U C30U | 0.942 |
| C5U C30G | 0.676 |
| C5U U7C A45C | 0.74 |
| C5U C49G A69U | 0.629 |
| C5U U19C C66G | 0.606 |
| C5U U19C C66U | 0.82 |
| C5U G18A G25C A69C | ≤ 0.5 |
| C5U G10C C30G C34U A42C G52A | ≤ 0.5 |

| Variant | yeast fitness |
| --- | --- |
| C5U U8C C29G U53G | ≤ 0.5 |
| C5U C29U G38C | ≤ 0.5 |
| C5U U16A C33U C49A | ≤ 0.5 |
| C5U U26G C33G G50C | ≤ 0.5 |
| C5U G25A U32G | ≤ 0.5 |
| C5U C33U A36C U54C | ≤ 0.5 |
| C5U C46U C60G | ≤ 0.5 |
| C5U U47A | 1.06 |
| C5U C33U C62A | 0.579 |
| C5U C34G U35C | 0.533 |
| C5U C29U C34G | ≤ 0.5 |
| C5U U7G C30U G51C C61A | ≤ 0.5 |
| C5U U35C A69U | 0.536 |
| C5U G25A U26A G56C A65C | ≤ 0.5 |
| C5U G48A | 0.891 |
| C5U U53G | 0.617 |
| G6A A14U U64G | 0.664 |
| C5U U19C C55A G58C | ≤ 0.5 |
| C5U G12A C60G | ≤ 0.5 |
| C5U G44C A45U | 0.657 |
| C5U U7A G10A G48C | ≤ 0.5 |

| Variant | yeast fitness |
| --- | --- |
| C5U U35A A36G | 0.673 |
| C5U G18A A40U U47C G68A | 0.617 |
| C5U U19C C29U A42C A57G | ≤ 0.5 |
| C5U U28C A36C A40C A42U | ≤ 0.5 |
| C5U G12C | 0.818 |
| C5U G12A | 0.959 |
| C5U U26C A36C U64A | ≤ 0.5 |
| C5U U16A C34A A70G | ≤ 0.5 |
| G6A A15C C22G A43C G50A | ≤ 0.5 |
| C5U U32G A36U G68C | ≤ 0.5 |
| C5U U26A G56C A65C | 0.53 |
| G6A A20C A40C A42U G56A C66G | ≤ 0.5 |
| C5U U8A A21G C49U G63C | ≤ 0.5 |
| C5U U7G C30A A65C | 1.07 |
| C5U G6C C11A C31G A36C | ≤ 0.5 |
| C5U C29U G44A | 0.868 |
| C5U G9C G52C U54C A69C | ≤ 0.5 |
| C5U C61A G67A | 0.576 |
| C5U C31G U59C | 0.913 |
| C5U G10A A20G A36U A43C C61G | ≤ 0.5 |
| C5U U32G A36U | ≤ 0.5 |

| Variant | yeast fitness |
| --- | --- |
| C5U U7A A65C | 0.64 |
| C5U G10A G12A U53A | ≤ 0.5 |
| C5U U32A C34A A65C | ≤ 0.5 |
| C5U G9A C49A | 0.513 |
| C5U G18A C30A G58A G68U | 0.581 |
| C5U U26A C46G | 0.717 |
| C5U G17C A21U A40G U47G G48C | ≤ 0.5 |
| C5U U13A C29A C31G | ≤ 0.5 |
| C5U G50C | 0.699 |
| G6A A14U A57G U64G | ≤ 0.5 |
| C5U U19C A43U | 1.09 |
| C5U C34U U35C A70C | ≤ 0.5 |
| G6A A15U U59A G68C | ≤ 0.5 |
| G6A A15C U16A A21G U26A C30U C61A A69U | ≤ 0.5 |
| C5U U28C C29G C61U | 0.563 |
| C5U C30U A37C U54A | ≤ 0.5 |
| C5U U16G A43G G67C | ≤ 0.5 |
| G6A A14C G58A | 0.613 |
| C5U U28C C61U | 0.705 |
| G6A A15C A20U | 0.56 |
